Measured values published in PubChem BioAssay AID624299 (Broad Institute, 2012).
Several values for one entry are separate records, joined by “and”; a condition that tells them apart may be missing. Equal values may be shown once. Activity calls are given as the source filed them.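 The calls were made as follows: active = compounds lowering the cell viability light signal with a fitted AC50 at most twice the top dose tested; inconclusive = flat fit with 30 to 70% inhibition, or poor fit; inactive = the rest.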

Tested on: MALME3 melanoma viability, CellTiter-Glo ATP luminescence, 24 h
Assay: MALME3 melanoma cell viability reduction, dose response, orthogonal assay for MITF inhibitor project, CellTiter-Glo luminescence, dry powder samples, set 2 (AID 624299)
Details: not given
Summary of the method: (§1)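 Material: MALME3 melanoma cells; Buffer or medium: IMDM lacking phenol red, supplemented with 10% FBS; Dosing: multi-dose pinned compounds; Schedule: 37 °C compound incubation, 5 min RT before reading; Detection: CellTiter-Glo ATP luminescence.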

In order of falling AC50:
1. O=C(NC1=C(c2ccccc2)C(=O)c2ccccc2C1=O)c1ccccc1  32.2 µM
2. COc1ccc(C2=C(NC(=O)c3ccc(Cl)cc3)C(=O)c3ccccc3C2=O)cc1  32 µM
3. O=C1C(NS(=O)(=O)c2ccc(Br)cc2)=C(N2CCCCC2)C(=O)c2ccccc21  31.5 µM
4. O=C1C(NS(=O)(=O)c2ccc(Br)s2)=C(N2CCSCC2)C(=O)c2ccccc21  30.2 µM
5. COc1ccc(C(=O)NC2=C(c3ccccc3)C(=O)c3ccccc3C2=O)cc1  28.3 µM
6. O=C1C(NS(=O)(=O)c2ccccc2)=C(N2CCOCC2)C(=O)c2ccccc21  26.9 µM
7. COc1ccc(C2=C(NC(=O)c3cccc(OC)c3)C(=O)c3ccccc3C2=O)cc1  26.8 µM
8. O=C1C(NS(=O)(=O)c2ccc(Br)s2)=C(N2CCOCC2)C(=O)c2ccccc21  25.7 µM
9. CCN(CC)CCCNC1=C(Nc2ccccc2)C(=O)c2ccccc2C1=O  25.5 µM
10. O=C(NC1=C(N2CCOCC2)C(=O)c2ccccc2C1=O)c1ccccc1  24.4 µM
11. Cc1ccc(C(=O)NC2=C(c3ccccc3)C(=O)c3ccccc3C2=O)o1  23.7 µM
12. O=C(NC1=C(c2ccccc2)C(=O)c2ccccc2C1=O)c1ccco1  23.5 µM
13. O=C1C(NS(=O)(=O)c2ccc(Br)cc2)=C(N2CCOCC2)C(=O)c2ccccc21  23.4 µM
14. COc1ccc(C(=O)NC2=C(c3ccc(OC)cc3)C(=O)c3ccccc3C2=O)cc1  23.1 µM
15. CC1CCN(CC(CS(=O)(=O)c2ccc([N+](=O)[O-])cc2)N2CCC(C)CC2)CC1 (configuration not stated)  23 µM
16. C=C1C(=O)OC2C1CC/C(C)=C\CCC1(C)OC21 (configuration not stated)  22.9 µM
17. O=C(CNc1cccc2ccccc12)N/N=C/c1ccc([N+](=O)[O-])o1  22.8 µM
18. CC(=O)NC1=C(c2ccc3c(c2)oc2ccccc23)C(=O)c2ccccc2C1=O  22 µM
19. O=C1C(NS(=O)(=O)c2cccs2)=C(N2CCOCC2)C(=O)c2ccccc21  21.7 µM
20. COc1ccc(C2=C(NC(=O)c3ccccc3Cl)C(=O)c3ccccc3C2=O)cc1  21.3 µM
21. O=C(NC1=C(N2CCSCC2)C(=O)c2ccccc2C1=O)c1ccc(Br)cc1  20.8 µM
22. COc1cccc(C2=C(NC(=O)c3ccccc3)C(=O)c3ccccc3C2=O)c1  20.4 µM
23. CCN1CCN(C2=C(NS(=O)(=O)c3ccc(Br)cc3)C(=O)c3ccccc3C2=O)CC1  20 µM
24. COc1ccc(S(=O)(=O)N(C(C)=O)c2ccc(OC(C)=O)c3ccccc23)cc1[N+](=O)[O-]  19.6 µM
25. C=CCNC1=C(N2CCN(C)CC2)C(=O)c2ccccc2C1=O  19.1 µM
26. O=C(NC1=C(N2CCSCC2)C(=O)c2ccccc2C1=O)c1ccccc1  18.8 µM
27. CC(=O)NC1=C(c2ccccc2)C(=O)c2ccccc2C1=O  18.6 µM
28. C=CCNC1=C(N2CCN(CC)CC2)C(=O)c2ccccc2C1=O  17.9 µM
29. CCN1CCN(C2=C(NS(=O)(=O)c3ccc(Br)s3)C(=O)c3ccccc3C2=O)CC1  17.2 µM
30. CN1CCN(C2=C(Nc3ccccc3)C(=O)c3ccccc3C2=O)CC1  16.4 µM
31. COc1cccc(-c2cc(C(=O)NC3=C(Cl)C(=O)c4ccccc4C3=O)ccc2OC)c1  16.3 µM
32. C=CCNC1=C(NCCCN(CC)CC)C(=O)c2ccccc2C1=O  16.2 µM
33. NC1=C(NC(=O)c2ccccc2)C(=O)c2ccccc2C1=O  16.1 µM
34. O=C(NC1=C(N2CCOCC2)C(=O)c2ccccc2C1=O)c1ccc(Br)cc1  16.1 µM
35. CCN1CCN(C2=C(NS(=O)(=O)c3cccs3)C(=O)c3ccccc3C2=O)CC1  14.9 µM
36. CC(=O)NC1=C(c2ccc(Cl)cc2)C(=O)c2ccccc2C1=O  13.9 µM
37. COC1=C(NS(=O)(=O)c2ccccc2)C(=O)c2ccccc2C1=O  13.4 µM
38. CC(=O)NC1=C(c2cccc(Cl)c2)C(=O)c2ccccc2C1=O  13.1 µM
39. CN1CCN(C2=C(NS(=O)(=O)c3ccc(Br)s3)C(=O)c3ccccc3C2=O)CC1  12.5 µM
40. CCN1CCN(C2=C(Nc3ccccc3)C(=O)c3ccccc3C2=O)CC1  12.4 µM
41. COc1ccc(C2=C(NC(C)=O)C(=O)c3ccccc3C2=O)cc1  12 µM
42. CN1CCN(C2=C(NS(=O)(=O)c3cccs3)C(=O)c3ccccc3C2=O)CC1  11.7 µM
43. Cc1nc2ccccc2n1/N=C/c1ccc([N+](=O)[O-])s1  11.3 µM
44. C=CCNC1=C(NCCN(CC)CC)C(=O)c2ccccc2C1=O  8.96 µM
45. NC1=CC(=O)c2ccccc2C1=O  7.89 µM
46. CC(=O)N(C)C1=C(N2CCOCC2)C(=O)c2ccccc2C1=O  7.36 µM
47. CN1CCN(C2=C(NS(=O)(=O)c3ccccc3)C(=O)c3ccccc3C2=O)CC1  7.3 µM
48. CCN1c2ccccc2NC2N=C(OC)C(c3ccccc3)C21 (configuration not stated)  6.63 µM
49. C=CCNC1=C(N2CCSCC2)C(=O)c2ccccc2C1=O  5.96 µM
50. O=C1C(Nc2ccccc2)=C(N2CCCCC2)C(=O)c2ccccc21  5.84 µM
51. C=CCNC1=C(N2CCOCC2)C(=O)c2ccccc2C1=O  5.76 µM
52. O=C(NC1=C(Cl)C(=O)c2ccccc2C1=O)c1ccccc1  5.7 µM
53. CN1CCN(C2=C(NC(=O)c3ccccc3)C(=O)c3ccccc3C2=O)CC1  5.16 µM
54. CC(=O)N(C)C1=C(N2CCCCC2)C(=O)c2ccccc2C1=O  4.94 µM
55. CCN1CCN(C2=C(NC(=O)c3ccccc3)C(=O)c3ccccc3C2=O)CC1  3.93 µM
56. CCN(CC)CCCNC1=C(N(C)C(C)=O)C(=O)c2ccccc2C1=O  3.12 µM
57. CCN1CCN(C2=C(N(C)C(C)=O)C(=O)c3ccccc3C2=O)CC1  2.5 µM
58. O=C1C=C(Nc2ccccc2)C(=O)c2ccccc21  2.18 µM
59. CC(=O)N(C)C1=C(N2CCN(C)CC2)C(=O)c2ccccc2C1=O  1.96 µM
60. CN1CCN(C2=C(NC(=O)c3ccc(Br)cc3)C(=O)c3ccccc3C2=O)CC1  1.93 µM
61. CCN1CCN(C2=C(NC(=O)c3ccc(Br)cc3)C(=O)c3ccccc3C2=O)CC1  1.79 µM
62. C=CCNC1=C(N2CCCCC2)C(=O)c2ccccc2C1=O  1.61 µM
63. C=CCNC1=C(N(C)C(C)=O)C(=O)c2ccccc2C1=O  0.7 µM

For `C=CCNC1=C(Cl)C(=O)c2ccccc2C1=O`, the AC50 was 9.65 µM and 12.4 µM.
In the case of `C=CCNC1=C(NC(=O)c2ccccc2)C(=O)c2ccccc2C1=O`, the AC50 is reported as > 70 µM (inactive).
For `O=C1C(Nc2ccccc2)=C(N2CCSCC2)C(=O)c2ccccc21`, the AC50 was > 70 µM (inactive).
For `C=CCNC1=C(Nc2ccccc2)C(=O)c2ccccc2C1=O`, the AC50 was > 70 µM (inactive).
For `NC1=C(c2ccc(OC(F)(F)F)cc2)C(=O)c2ccccc2C1=O`, the AC50 was > 70 µM (inactive).
For `CN1CCN(C2=C(NS(=O)(=O)c3ccc(Br)cc3)C(=O)c3ccccc3C2=O)CC1`, the AC50 was > 70 µM (inactive).
With `O=C1C(Nc2ccccc2)=C(N2CCN(c3ccccc3)CC2)C(=O)c2ccccc21` the AC50 was > 70 µM (inactive).
In the case of `O=C(NC1=C(c2ccccc2)C(=O)c2ccccc2C1=O)c1ccc(Br)cc1`, the AC50 is reported as > 70 µM (inactive).
In the case of `COc1ccc(C(=O)NC2=C(c3ccc(OC(F)(F)F)cc3)C(=O)c3ccccc3C2=O)cc1`, the AC50 is reported as > 70 µM (inactive).
In the case of `O=C1C(NCCCN2CCOCC2)=C(Nc2ccccc2)C(=O)c2ccccc21`, the AC50 is reported as > 70 µM (inactive).
With `COc1ccc(C2=C(NC(=O)c3ccccc3OC)C(=O)c3ccccc3C2=O)cc1` the AC50 was > 70 µM (inactive).
For `COc1ccc(C2=C(N)C(=O)c3ccccc3C2=O)cc1`, the AC50 was > 70 µM (inactive).
For `O=C(NC1=C(N2CCCCC2)C(=O)c2ccccc2C1=O)c1ccccc1`, the AC50 was > 70 µM (inactive).
With `O=C(NC1=C(c2ccc(OC(F)(F)F)cc2)C(=O)c2ccccc2C1=O)c1ccccc1F` the AC50 was > 70 µM (inactive).
In the case of `O=C1C(NS(=O)(=O)c2ccc(Br)cc2)=C(c2ccc(OC(F)(F)F)cc2)C(=O)c2ccccc21`, the AC50 is reported as > 70 µM (inactive).
In the case of `C[C@@H](NC1=C(Nc2ccccc2)C(=O)c2ccccc2C1=O)c1ccccc1`, the AC50 is reported as > 70 µM (inactive).
In the case of `O=C1C(Nc2ccccc2)=C(N2CCOCC2)C(=O)c2ccccc21`, the AC50 is reported as 15.6 µM and 24.9 µM.

Tested on: not listed separately
Assay: as above
Details: MALME3 melanoma viability, CellTiter-Glo ATP luminescence, 24 h; at 35 µM (top of the series)
Summary of the method: as §1

With `O=C(NC1=C(c2ccc(OC(F)(F)F)cc2)C(=O)c2ccccc2C1=O)c1ccc(Br)cc1` the activity change, negative = inhibition was 2.43% (inactive).
In the case of `COc1ccc(C2=C(NC(=O)c3ccc(OC)cc3-c3cccc(OC)c3)C(=O)c3ccccc3C2=O)cc1`, the activity change, negative = inhibition is reported as -8.34% (inactive).
With `O=C(NC1=C(N2CCN(c3ccccc3)CC2)C(=O)c2ccccc2C1=O)c1ccccc1` the activity change, negative = inhibition was -8.35% (inactive).
In the case of `O=C(NC1=C(c2ccc(Oc3ccccc3)cc2)C(=O)c2ccccc2C1=O)c1ccccc1`, the activity change, negative = inhibition is reported as -15.3% (inactive).
For `O=C1C(NS(=O)(=O)c2ccc(Br)cc2)=C(N2CCN(c3ccccc3)CC2)C(=O)c2ccccc21`, the activity change, negative = inhibition was -51.2% (inactive).
With `COc1ccc(C2=C(NC(=O)c3ccc4ccccc4c3)C(=O)c3ccccc3C2=O)cc1` the activity change, negative = inhibition was -7.26% (inactive).
With `C=CCNC1=C(NCC=C)C(=O)c2ccccc2C1=O` the activity change, negative = inhibition was 2.12% (inactive).
